Assay results gathered from unrelated publications.
Target: LIM domain kinase 1 (LIMK1, Homo sapiens, UniProt P53667)

Nc1ncc2c(n1)-c1c([nH]c3ccc(C#CC4CC4)cc13)CCCC2  remaining binding (binding, competition with immobilised ligand; 1 µM): 96%
O=C(NCc1ncc(C(F)(F)F)cc1Cl)c1ccc2c(c1)C1(CCS(=O)(=O)CC1)[C@@H](C1CC1)N2S(=O)(=O)c1ccc(F)cc1  remaining binding (cell-free assay, competition with immobilised ligand; 1 µM): 91%
N[C@@H]1CCN(c2nccc(-c3cnn4ncccc34)n2)C1  remaining binding (binding; 1 µM): 73%
COc1ncc2cc3ccccc3nc2c1C#N  remaining binding (cell-free assay, competition with immobilised ligand; 5 µM): 98%
C=CC(=O)N1CCC(C(=O)NCC(=O)N2CCN(c3nc(-c4cnc(N)nc4C(F)F)nc(N4CCOCC4)n3)CC2)CC1  remaining binding (binding, competition with immobilised ligand; 1 µM): 100%
COc1cc(-c2cn(C3CCc4c(F)cccc4N(CC(F)(F)F)C3=O)nn2)ccc1-n1cnc(C)c1 (centres unmarked)  remaining binding (cell-free assay, competition with immobilised ligand; 1 µM): 100%
COc1ccnn2ncc(-c3ccnc(N(C)C)n3)c12  remaining binding (binding; 1 µM): 100%
O=C(NCCCN1CCOCC1)c1ccc(Nc2ncc(Cl)c(-c3ccc(Cl)s3)n2)cc1  remaining binding (binding, competition with immobilised ligand; 1 µM): 83%
N#CC1(c2ccccn2)CCN(Cc2cc(C(=O)N3CCCC3)c(=O)n3ccccc23)CC1  remaining binding (cell-free assay, competition with immobilised ligand; 1 µM): 98%
CN(C)c1nccc(-c2cnc3ncccn23)n1  remaining binding (binding; 1 µM): 100%
COCCOc1nc(-c2ccc(Cl)nc2)nc2c1CN(C(=O)c1ncn3ccccc13)CC2  remaining binding (cell-free assay, competition with immobilised ligand; 0.1 µM): 100%
O=C(Nc1c[nH]nc1C(=O)NC1CCNCC1)c1cc(F)cc(F)c1  remaining binding (binding, competition with immobilised ligand; 1 µM): 97%
CC(=O)N1CCC(c2ccc(C(=O)NC(=N)N)cc2C(F)(F)F)CC1  remaining binding (cell-free assay, competition with immobilised ligand; 1 µM): 100%
COc1cnc(Nc2cccc(S(N)(=O)=O)c2)nc1N1CCN(c2ccccc2)C(=O)C1  remaining binding (binding, competition with immobilised ligand; 1 µM): 100%
Cc1cnc(Nc2ccc(C(=O)N3CCC(N4CCCC4)CC3)cc2)nc1-c1cc2ccccc2s1  remaining binding (binding, competition with immobilised ligand; 1 µM): 55%
Cc1cc(NC(=O)c2cccc(S(F)(F)(F)(F)F)c2)cc(-n2ccn3nc(-c4cccnc4)cc23)c1  remaining binding (cell-free assay, competition with immobilised ligand; 1 µM): 100%
CN(C)c1ncc(F)c(-c2cnn3ncccc23)n1  remaining binding (binding; 1 µM): 89%
O=C(c1ccc(Nc2ncc(Cl)c(-c3ccc(Cl)s3)n2)cc1)N1CCC(N2CCCC2)CC1  remaining binding (binding, competition with immobilised ligand; 1 µM): 40%
C[C@H]1CCN(c2nccc(-c3cnn4ncccc34)n2)C1  remaining binding (binding; 1 µM): 91%
c1cncc(-c2cccc(Nc3nccc(NC4CCCCC4)n3)c2)c1  remaining binding (binding, competition with immobilised ligand; 10 µM): 56%
